Test results reported in ChEMBL document CHEMBL1275449, “Potent in vitro antifungal activities of naturally occurring acetylenic acids” (Antimicrob Agents Chemother, 2008).
In brackets after ≈: the same amount, converted by molar mass.

How the values were obtained:
Type in all cases: functional, organism-based
[1] = system: Candida albicans; experiment: Antifungal activity against Candida albicans ATCC 90028 after 48 hrs by CLSI method; conditions: ATCC 90028, 48 h
Outline: (§1)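 CLSI broth microdilution. Colonies from 24–72 h SD agar suspended in saline and sized by OD630 standard curve. Inoculum 1.5 × 10³ CFU/ml (final) in RPMI 1640 (0.2% dextrose, 0.03% glutamine, 0.165 M MOPS, pH 7.0). Twofold dilutions (11 levels) from 20% DMSO-saline, in duplicate. 35°C for 48 h, OD530 read before and after. IC50 fitted from % growth. MIC: no detectable growth. MFC: subculture onto SD agar.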

[2] = system: Candida tropicalis; experiment: Antifungal activity against Candida tropicalis ATCC 750 after 48 hrs by CLSI method; conditions: ATCC 750, 48 h
Outline: (§2)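 Yeast suspensions made from 3-5 colonies off 24-72 h SD agar plates in saline. They were diluted by OD630 standard curve in RPMI 1640 (0.2% dextrose, 0.03% glutamine, 0.165 M MOPS, pH 7.0) to 1.5 × 10³ CFU/ml. Twofold dilutions (11 concentrations, 20% DMSO-saline) run in duplicate. OD530 read before and after 35°C, 48 h. Line values are top test concentrations; no-growth endpoints give MIC/MFC.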

[3] = system: Candida albicans; experiment: Antifungal activity against Candida albicans ATCC 14053 after 48 hrs by CLSI method; conditions: ATCC 14053, 48 h; outline: as §1
[4] = system: Trichophyton rubrum; experiment: Antifungal activity against Trichophyton rubrum ATCC MYA-4438 by CLSI method
Outline: (§3)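 Growth scraped from 1- to 6-week-old potato dextrose slants and filtered through Miracloth. Diluted in 5% Alamar blue-RPMI 1640 (MOPS pH 7.0) to 2.7 × 10⁴ CFU/ml. Eleven twofold dilutions in duplicate. Fluorescence at 544 nm excitation/590 nm emission read before and after 35°C, 5 days. IC50 fitted from percent growth. MIC taken as no detectable growth; MFC from clear or blue wells plated on PD agar.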

[5] = system: Trichophyton mentagrophytes; experiment: Antifungal activity against Trichophyton mentagrophytes ATCC 9533 by CLSI method; outline: as §3
[6] = system: Candida albicans; experiment: Antifungal activity against Candida albicans ATCC 32354 after 48 hrs by CLSI method; conditions: ATCC 32354, 48 h; outline: as §1
[7] = system: Candida albicans; experiment: Antifungal activity against Candida albicans ATCC 60193 after 48 hrs by CLSI method; conditions: ATCC 60193, 48 h; outline: as §1
[8] = system: Candida albicans; experiment: Antifungal activity against Candida albicans ATCC 200955 after 48 hrs by CLSI method; conditions: ATCC 200955, 48 h; outline: as §1
[9] = system: Candida albicans; experiment: Antifungal activity against Fluconazole resistant Candida albicans clinical isolate 1 after 48 hrs by CLSI method; outline: as §1
[10] = system: Candida albicans; experiment: Antifungal activity against Fluconazole resistant Candida albicans clinical isolate 17 after 48 hrs by CLSI method; outline: as §1
[11] = system: Pichia kudriavzevii; experiment: Antifungal activity against Candida krusei ATCC 6258 after 48 hrs by CLSI method; conditions: ATCC 6258, 48 h
Outline: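 Candida inocula came from 24–72-h SD agar colonies suspended in saline. They were diluted by OD630 standard curve into RPMI 1640 (0.2% dextrose, 0.03% glutamine, 0.165 M MOPS, pH 7.0) to 1.5 × 10³ CFU/ml. Compounds were run as 11 twofold dilutions in 20% DMSO-saline, in duplicate, at 35°C for 48 h, with OD530 read before and after. Percent growth at the top concentration, IC50, MIC, and MFC (SD agar plating) were derived.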

[12] = system: Candida parapsilosis; experiment: Antifungal activity against Candida parapsilosis ATCC 22019 after 48 hrs by CLSI method; conditions: Lodderomyces parapsilosis, ATCC 22019, 48 h; outline: as §2
[13] = system: Trichophyton rubrum; experiment: Antifungal activity against Trichophyton rubrum ATCC 10218 by CLSI method; outline: as §3

OC(Cn1cncn1)(Cn1cncn1)c1ccc(F)cc1F [FLUCONAZOLE] gave an IC50 [1] of 800 nM, an MIC [1] of 6.4 µM (≈ 1.96 µg/mL) and an IC50 [2] of 4300 nM. The MIC [2] was 15.3 µM (≈ 4.69 µg/mL), the IC50 [3] was 500 nM and the MIC [3] was 1.3 µM (≈ 0.398 µg/mL). For the same molecule, the IC50 [4] was 2700 nM, the MIC [4] was 6.4 µM (≈ 1.96 µg/mL) and the IC50 [5] was 29500 nM. For the same molecule, the MIC [5] was 61.2 µM (≈ 18.7 µg/mL), the IC50 [6] was 800 nM and the MIC [6] was 5.7 µM (≈ 1.75 µg/mL). For the same molecule, the IC50 [7] was 400 nM, the MIC [7] was 0.6 µM (≈ 0.184 µg/mL) and the IC50 [8] was 400 nM. It also gave an MIC [8] of 1.3 µM (≈ 0.398 µg/mL), an IC50 [9] of 800 nM and an MIC [9] of 5.1 µM (≈ 1.56 µg/mL). It also gave an IC50 [10] of 163000 nM, an IC50 [11] of 126000 nM and an MIC [11] of 163 µM (≈ 50 µg/mL). It also gave an IC50 [12] of 3400 nM, an MIC [12] of 10.2 µM (≈ 3.12 µg/mL) and an IC50 [13] of 1800 nM. It also gave an MFC [13] of 163 µM (≈ 50 µg/mL) and an MIC [13] of 1.9 µM (≈ 0.582 µg/mL).
